ROMK primary – human ROMK K+ channel modulation, primary screen | AID 1918 | P48048 | B-score at 10 µM | Tet-inducible ROMK, thallium flux fluorescence; actives lie on both sides | 130,000 tested, 2% active;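 active = signal ratio slope over the read window, or its plate-corrected B-score, at least 3 SD from the plate mean, either direction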;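 note: B-score of the F/F0 ratio slope over 7 to 12 s after thallium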
Target sequence (P48048 whole entry, looked up): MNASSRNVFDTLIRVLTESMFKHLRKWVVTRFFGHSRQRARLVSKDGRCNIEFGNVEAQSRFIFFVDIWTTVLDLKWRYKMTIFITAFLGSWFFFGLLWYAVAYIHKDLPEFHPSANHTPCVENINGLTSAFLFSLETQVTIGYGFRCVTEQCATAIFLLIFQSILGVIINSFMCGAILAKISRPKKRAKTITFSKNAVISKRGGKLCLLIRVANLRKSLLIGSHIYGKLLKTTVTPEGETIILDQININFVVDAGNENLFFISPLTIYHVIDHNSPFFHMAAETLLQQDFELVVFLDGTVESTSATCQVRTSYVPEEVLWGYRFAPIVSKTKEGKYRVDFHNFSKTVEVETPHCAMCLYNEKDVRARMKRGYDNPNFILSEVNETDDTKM
Biofilm kill mix – mixture kills Candida albicans biofilm cells; C. albicans biofilm persisters + clotrimazole, fluorescence viability; primary screen in compound mixtures of four per well; inhibition, % at 7.6 µM; 120,000 tested, 0.02% active; AID 1242;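 active = inhibition above 30.3% in the primary screen of four-compound pools, then above 30% when the compound was retested; inconclusive = passed the primary limit but could not be retested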;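 note: compounds exposed to preformed 24 h biofilms for 48 h; 0% = untreated biofilm control and 100% = clotrimazole plus chlorhexidine kill blank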
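Assay system: C. albicans biofilms / Medium: RPMI/MOPS medium, pH 7.0 / Schedule: biofilm formation 24 h, compound exposure 48 h, 37 °C / Measured by: Alamar Blue fluorescence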
ROMK hit retest – human ROMK channel modulation, retest confirmation | normalized thallium flux (F/F0 slope) at 10 µM | ROMK thallium flux, fluorescence ratio; hits give low values | shares compounds with ROMK primary | 3,000 tested, 54% active;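 active = Flux at 10 µM at least 3 SD below or above vehicle control mean in one or both replicates; inconclusive = no clear call, values can overlap the other calls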
An asterisk follows results filed as active; ? = inconclusive; / = no result given. Only a selection was taken, and hits are over-represented in it overall.

SMILES	ROMK primary	Biofilm kill mix	ROMK hit retest
O=C(Cc1ccccc1)NNc1c2ccccc2nc2ccccc12	-0.14	-21	/
O=[N+]([O-])c1ccc(N2CCN(C(=S)c3cccc([N+](=O)[O-])c3)CC2)cc1	-3.1*	23	0.065*
CC(C)c1ccc2c(c1)CCC1C(C)(CN)CCCC21C (stereo unspecified)	/	2	0.04*
O=C(O)Cc1csc(-c2ccc(F)cc2)n1	3*	10	?
CCN(CC)C(=O)Cc1c(OC)ccc2cc(Br)ccc12	-0.69	9	/
CCN=C1SC(CC(=O)NCC)C(=O)N1CC (stereo unspecified)	3*	/	0.081
Cc1ccc(NC(=O)NCC2CCN(Cc3cccc(Cl)c3)CC2)c(Cl)c1	-1.3	16	/
O=C(Oc1cccnc1)c1ccc(Cl)c(Cl)c1	-5.4*	/	?
CC1CCCCC1NC(=O)CN1C(=O)c2cccc(N)c2C1=O (stereo unspecified)	-3.7*	8	0.056*
NC(=O)C1CCN(C(=O)c2ccc3c(=O)n(Cc4ccco4)c(SCC(=O)c4ccccc4)nc3c2)CC1	0.018	14	/
O=C(c1ccc(CSc2nc3ccncc3[nH]2)cc1)N1CCCCCC1	/	25	/
O=C(C1CCCCC1)N1CCN(c2nc(-c3ccc(F)cc3)cs2)CC1	-0.13	10	/
Cc1ccc(-c2cc(-c3ccccc3C)[nH]n2)c(O)c1	0.028	14	/
CC(CCc1ccccc1)NC(=O)C(Cc1ccccc1)NS(=O)(=O)c1cccs1 (stereo unspecified)	-0.077	/	/
COc1ccccc1CNCC(O)Cn1c2ccccc2c2ccccc21 (stereo unspecified)	-3.2*	13	0.061*
CC1=C(C(=O)OCC2CCCO2)C(c2coc3ccc(Cl)cc3c2=O)C2=C(CCCC2=O)N1 (stereo unspecified)	-2.7*	10	0.073
COc1ccc(-n2cccc2/C=C/[N+](=O)[O-])cc1	-5.5*	11	0.041*
COc1cc(/C=C/C(=O)OCC(=O)N2CCN(S(=O)(=O)c3ccc(C)cc3C)CC2)ccc1O	/	8	/
O=C(CCS(=O)(=O)c1cccc2nsnc12)NCc1ccccc1	1.2	/	/
COc1ccc(OCC(O)CN2CCN(c3ccc(Cl)cc3)CC2)cc1 (stereo unspecified)	/	28	/
O=S(=O)(NCCCO)c1ccc2c(c1)Cc1cc(S(=O)(=O)NCCCO)ccc1-2	0.43	/	/
O=S(=O)(c1ccc(Cl)s1)N1CCCCC1	-0.0033	0	/
CC(=O)Oc1ccc(C(=O)OCC(=O)c2c(N)n(C)c(=O)n(C)c2=O)cc1OC(C)=O	0.66	0	/
C=CCn1c(-c2ccc(C)cc2)nc2ccccc21	-0.55	/	/
COC(=O)N/N=C/c1cn(Cc2ccccc2F)c2ccccc12	-3.4*	15	0.059*
SMILES	ROMK primary	Biofilm kill mix	ROMK hit retest
CCC(C)(C)n1nnnc1CN1CCN(C(c2ccccc2)c2ccccc2)CC1	/	-7	/
CNc1nc(-c2ccc3c(c2)CCN3C(=O)c2ccccc2C)cs1	0.5	8	/
O=C(Cc1ccc(-c2ccccc2)cc1)NCc1cccnc1	3.2*	30	0.088
NNC(=S)Nc1ccc(C(F)(F)F)cc1Cl	/	14	/
Cc1cc(Cl)ccc1NNC(N)=S	-1.1	18	/
COCC(C)NC(=O)CCS(=O)(=O)c1nc(-c2ccc(OC)cc2)cc(C(F)(F)F)n1 (stereo unspecified)	-1.6	/	/
COC(=O)C(CO)NC(=O)C(C)NC(=O)CNC(=O)OCc1ccccc1 (stereo unspecified)	0.26	10	/
CN(C(N)=S)c1ccccc1	1.3	/	/
Fc1ccc(NC(=S)NCc2cccnc2)cc1	0.29	-3	/
CC(C)(C)c1cnnn1-c1ccc(C=O)cc1	-0.74	-6	/
CC(C)(C)CC(C)(C)NCC(O)COc1c(F)cc(Br)cc1F (stereo unspecified)	-3.2*	/	0.054*
COc1ccc(C2C=C(c3ccccc3)Nc3nnnn32)cc1 (stereo unspecified)	1.1	/	/
CC1(c2ccccc2)NC(=O)N(CC(=O)Nc2cc(S(=O)(=O)N3CCOCC3)ccc2Cl)C1=O (stereo unspecified)	-0.013	19	/
C=CCc1cc(C)ccc1OCCOCCn1ccnc1	-0.063	12	/
CCOc1ccc(CNC(=O)C2CCN(S(=O)(=O)N3CCCC3)CC2)cc1OC	0.29	/	/
CC1CC(=O)N(c2ccc(NCc3ccccc3Cl)c([N+](=O)[O-])c2)C1=O (stereo unspecified)	-0.69	16	/
Cn1nc(C(F)(F)F)c(C#N)c1N1CCN(c2ccc(F)cc2)CC1	-1.7	/	/
COc1cc(CNCCN2CCOCC2)ccc1OCc1cccc(Cl)c1	-1.1	/	/
CC1(C)Oc2ccc(C(=O)N3CCCC3)cc2N(CC(=O)NCc2ccccc2)C1=O	0.59	/	/
O=S(=O)(N1CCCCC1)N1CCN(CC(O)COc2ccc3cc(Br)ccc3c2)CC1 (stereo unspecified)	-0.24	/	/
Cc1c(-c2ccccc2)n[nH]c1C(=O)NN	0.81	11	/
CCCCc1c(C)c2cc(C)ccc2[nH]c1=O	-0.92	/	/
CCOc1cc(/C=C(\C#N)c2[nH]nc(N)c2C#N)ccc1O	4.8*	/	0.088
CC1(c2ccccc2)CC(C)(C)N(C(=O)CSc2nnc(N)s2)c2ccccc21 (stereo unspecified)	/	13	/
CCCc1nc(SCC(=O)N2CCC(Cc3ccccc3)CC2)c2c(=O)n(C)c(=O)n(C)c2n1	/	/	?
SMILES	ROMK primary	Biofilm kill mix	ROMK hit retest
COC(=O)c1ccc(Cl)c(NC(=O)CSc2ncn[nH]2)c1	0.54	/	/
Cc1ccc(C(C(=O)NC2CCCCC2)N(C(=O)Cc2c[nH]c3ccccc23)c2ccccc2C)o1 (stereo unspecified)	0.51	15	/
Brc1ccc(C2=CC(c3ccco3)n3nnnc3N2)cc1 (stereo unspecified)	0.46	23	/
COc1cc(/C=C2\C(=O)N(c3ccc(NC(C)=O)cc3)N=C2c2ccccc2)ccc1O	-2.4	18	/
CCN(CC)C(=O)Nc1c(C)n(C)n(-c2ccccc2)c1=O	0.54	9	/
Cc1nc2ccccc2n1C(=O)c1ccccc1[N+](=O)[O-]	/	15	/
Cn1cc(/C=C2\SC(=S)N(NC(=O)c3cccc(Cl)c3)C2=O)c2ccccc21	/	20	/
COc1cccc(-c2csc(N3CCN(C(=O)C4CCCCC4)CC3)n2)c1	/	/	?
CCOC(=O)N1CCN(C(=O)COc2ccc(Cl)c(C)c2)CC1	-3.6*	7	0.058*
COc1ccc(CN2CCC(N(CCc3ccccc3)Cc3ccccc3)CC2)c(OC)c1	-3.3*	14	0.051*
CC(=O)Nc1ccc(/C=C(\C#N)C(=O)NC2CCCCC2)cc1	-0.15	3	/
O=C(CCn1c(=O)oc2ccccc21)N1CCN(c2ccccc2F)CC1	-0.19	/	/
CCOC(=O)c1c(CSc2ccc(C)cc2)n(C)c2cc(Br)c(O)c(CN(C)C)c12	/	14	0.051*
Cc1cc(Cl)n2c(nc3ccccc32)c1C#N	-5*	21	0.036*
O=C(Cc1cccs1)N(CC1CCCO1)C1(C(=O)NC2CCCC2)CCCCC1 (stereo unspecified)	-1.8*	4	?
COc1cc(OC)cc(C(=O)N[C@H](C(=O)Nc2ccccc2N2CCOCC2)C(C)C)c1	1.2	/	/
Oc1ccc(Br)cc1C=Nc1cccn2cc(-c3ccccc3)nc12	-11*	6	?

Compound activity: PubChem BioAssay, several laboratories
